Test results reported in ChEMBL document CHEMBL3616436, “Synthesis, cytotoxicity and antimicrobial activity of thiourea derivatives incorporating 3-(trifluoromethyl)phenyl moiety” (Eur J Med Chem, 2015).
Calls of active or inactive are those of the source.

Tests used:
[1] = Cytotoxicity against human MT4 cells; type: cell-based
[2] = test system: Vesicular stomatitis virus; test: Antiviral activity against Vesicular stomatitis virus ATCC VR 1540 infected in African green monkey Vero 76 cells assessed as reduction of virus-plaque formation after 2 days by crystal violet staining; type: functional, organism-based; details: ATCC VR 1540, Vero, 48 h
[3] = test system: Human immunodeficiency virus 1; test: Antiviral activity against HIV1 3B infected in human MT4 cells assessed as protection against virus-induced cytopathogenicity by MTT assay; type: functional, organism-based; details: Human immunodeficiency virus 1, 3B
[4] = Cytotoxicity against bovine MDBK cells assessed as cell viability after 48 to 96 hrs by MTT assay; type: cell-based, Bos taurus; details: cattle
[5] = Antiviral activity against Bovine viral diarrhea virus 1-NADL ATCC VR-534 infected in MDBK cells assessed as protection against virus-induced cytopathogenicity after 3 to 4 days by MTT assay; type: functional, cell-based; details: Bovine viral diarrhea virus isolates and strains, ATCC VR-534, MDBK
Method in brief: (§1)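 Cells seeded in 96-well plates (BHK 5x10^4, MDBK 3x10^4 cells/well), grown overnight to confluence, infected at m.o.i. 0.01 (BHK for Reo-1, MDBK for BVDV); serial compound dilutions in maintenance medium with 0.5% inactivated FBS added after 1 h; viability by MTT after 3–4 days at 37°C; EC50 for 50% protection by linear regression.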

[6] = Cytotoxicity against BHK cells assessed as cell viability after 48 to 96 hrs by MTT assay; type: cell-based, Mesocricetus auratus; details: hamster
Yellow fever virus = test: Antiviral activity against Yellow fever virus 17D infected in BHK cells assessed as protection against virus-induced cytopathogenicity after 3 to 4 days by MTT assay; type: functional, cell-based
[7] = test system: Mammalian orthoreovirus 1; test: Antiviral activity against Reovirus type-1 ATCC VR-214 infected in BHK cells assessed as protection against virus-induced cytopathogenicity after 3 to 4 days by MTT assay; type: functional, cell-based; details: Mammalian orthoreovirus 1, ATCC VR-214, BHK; method in brief: as §1
[8] = Cytotoxicity against African green monkey Vero 76 cells assessed as cell viability after 48 to 96 hrs by crystal violet staining; type: cell-based; details: chlorocebus sabaeus
Coxsackievirus B5 = test: Antiviral activity against Human coxsackievirus B5 ATCC VR-29 infected in African green monkey Vero 76 cells assessed as reduction of virus-plaque formation after 3 days by crystal violet staining; type: functional, organism-based; details: Enterovirus B, ATCC VR-29, Vero, 72 h
Method in brief: (§2)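 Plaque reduction: Vero-76 at 2x10^5 cells/well grown to confluent monolayers, infected 2 h at 50–100 PFU/well; after removing unadsorbed virus, overlay of D-MEM, 1% inactivated FBS, 0.75% methylcellulose with or without serial compound dilutions; 3 days at 37°C, fixed and stained with crystal violet in 50% ethanol, plaques counted; EC50 by linear regression.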

Poliovirus 1 = test: Antiviral activity against Poliovirus type 1 ATCC VR-1562 infected in African green monkey Vero 76 cells assessed as reduction of virus-plaque formation after 2 days by crystal violet staining; type: functional, organism-based; details: Enterovirus C, ATCC VR-1562, Vero, 48 h
Vaccinia virus = test: Antiviral activity against Human Vaccinia virus ATCC VR-1549 infected in African green monkey Vero 76 cells assessed as reduction of virus-plaque formation after 3 days by crystal violet staining; type: functional, organism-based; details: Orthopoxvirus vaccinia, ATCC VR-1549, Vero, 72 h
Human alphaherpesvirus 1 = test: Antiviral activity against Human herpesvirus 1 KOS ATCC VR-1493 infected in African green monkey Vero 76 cells assessed as reduction of virus-plaque formation after 3 days by crystal violet staining; type: functional, organism-based; details: Human alphaherpesvirus 1, KOS ATCC VR1493, Vero, 72 h; method in brief: as §2
Escherichia coli [9] = test: Antimicrobial activity against Escherichia coli ATCC 10538 after 18 hrs by twofold serial microdilution method; type: functional, organism-based
Escherichia coli [10] = test: Antimicrobial activity against Escherichia coli ATCC 25922 after 18 hrs by twofold serial microdilution method; type: functional, organism-based
Escherichia coli [11] = test: Antimicrobial activity against Escherichia coli NCTC 8196 after 18 hrs by twofold serial microdilution method; type: functional, organism-based
Pseudomonas aeruginosa [12] = test: Antimicrobial activity against Pseudomonas aeruginosa ATCC 15442 after 18 hrs by twofold serial microdilution method; type: functional, organism-based
Pseudomonas aeruginosa [13] = test: Antimicrobial activity against Pseudomonas aeruginosa NCTC 6749 after 18 hrs by twofold serial microdilution method; type: functional, organism-based
Pseudomonas aeruginosa [14] = test: Antimicrobial activity against Pseudomonas aeruginosa ATCC 27863 after 18 hrs by twofold serial microdilution method; type: functional, organism-based
[15] = test system: Bordetella bronchiseptica; test: Antimicrobial activity against Bordetella bronchiseptica ATCC 4617 after 18 hrs by twofold serial microdilution method; type: functional, organism-based
Candida albicans [16] = test: Antimicrobial activity against Candida albicans ATCC 10231 after 24 hrs by twofold serial microdilution method; type: functional, organism-based
Candida albicans [17] = test: Antimicrobial activity against Candida albicans ATCC 90028 after 24 hrs by twofold serial microdilution method; type: functional, organism-based
Candida parapsilosis = test: Antimicrobial activity against Candida parapsilosis ATCC 22019 after 24 hrs by twofold serial microdilution method; type: functional, organism-based

CCCC[C@H]1CC[C@H](c2ccc(NC(=S)Nc3cccc(C(F)(F)F)c3)cc2)CC1
> 10 µM: EC50 [5]
> 17 µM: EC50 [2] | EC50 (Coxsackievirus B5) | EC50 (Poliovirus 1) | EC50 (Vaccinia virus) | EC50 (Human alphaherpesvirus 1)
22 µM: CC50 [1]
> 22 µM: EC50 [3]
> 9.5 µM: EC50 (Yellow fever virus) | EC50 [7]
17 µM: CC50 [8]
10 µM: CC50 [4]
9.5 µM: CC50 [6]
inactive: Activity (Escherichia coli [9]) | Activity (Escherichia coli [10]) | Activity (Escherichia coli [11]) | Activity (Pseudomonas aeruginosa [12]) | Activity (Pseudomonas aeruginosa [13]) | Activity (Pseudomonas aeruginosa [14]) | Activity [15] | Activity (Candida albicans [16]) | Activity (Candida albicans [17]) | Activity (Candida parapsilosis)

FC(F)(F)c1cccc(NC(S)=NCCN2CCOCC2)c1
inactive: Activity (Escherichia coli [9]) | Activity (Escherichia coli [10]) | Activity (Escherichia coli [11]) | Activity (Pseudomonas aeruginosa [12]) | Activity (Pseudomonas aeruginosa [13]) | Activity (Pseudomonas aeruginosa [14]) | Activity [15] | Activity (Candida albicans [16]) | Activity (Candida albicans [17]) | Activity (Candida parapsilosis)
> 100 µM: CC50 [1] | EC50 [2] | EC50 [3] | CC50 [4] | EC50 [5] | CC50 [6] | EC50 (Yellow fever virus) | EC50 [7] | CC50 [8] | EC50 (Coxsackievirus B5) | EC50 (Poliovirus 1) | EC50 (Vaccinia virus) | EC50 (Human alphaherpesvirus 1)

CC(=O)NC(=S)Nc1cccc(C(F)(F)F)c1
inactive: Activity (Escherichia coli [9]) | Activity (Escherichia coli [10]) | Activity (Escherichia coli [11]) | Activity (Pseudomonas aeruginosa [12]) | Activity (Pseudomonas aeruginosa [13]) | Activity (Pseudomonas aeruginosa [14]) | Activity [15] | Activity (Candida albicans [16]) | Activity (Candida albicans [17]) | Activity (Candida parapsilosis)
> 100 µM: CC50 [1] | EC50 [2] | EC50 [3] | CC50 [4] | EC50 [5] | CC50 [6] | EC50 (Yellow fever virus) | EC50 [7] | CC50 [8] | EC50 (Coxsackievirus B5) | EC50 (Poliovirus 1) | EC50 (Vaccinia virus) | EC50 (Human alphaherpesvirus 1)
